Measurements from ChEMBL document CHEMBL3227955, “Studies on the mechanism of antiviral action of 1-(beta-D-ribofuranosyl)-1,2,4-triazole-3-carboxamide (ribavirin)” (J Med Chem, 1979).
Activity calls are given as the source filed them. The rule behind the calls is not given here.

Biological target: not listed separately
Assay: Inhibition of rat spleen IMP dehydrogenase using NAD and IMP up to 1 hr
Type: tissue-based
How it was run: (§1)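 Rat spleen IMP dehydrogenase was the 30–40% (NH4)2SO4 fraction, dialyzed, at 0.66 mg protein/mL. Buffer was 0.1 M phosphate pH 7.7 with 1 mM EDTA, 0.5 mM 2-mercaptoethanol and 0.2 mM each NAD and IMP, started with IMP. A340 change against a no-IMP blank was followed at 37 °C for up to 1 h. Activity was expressed relative to the no-inhibitor rate.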
Work on `NC(=O)c1ncn([C@@H]2O[C@H](COP(=O)(O)O)[C@@H](O)[C@H]2O)n1` [RIBAVIRIN MONOPHOSPHATE] yielded an IC50 of 2 µM. In the case of `O=C(O)c1ncn([C@@H]2O[C@H](COP(=O)(O)O)[C@@H](O)[C@H]2O)n1`, the IC50 is reported as 70 µM.

Species: Rattus norvegicus
Assay: Activity at rat liver nucleoside kinase assessed as phosphorylation using [gamma-32P]-ATP after 10 to 20 mins
How it was run: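 Rat liver nucleoside kinase was the 55–90% (NH4)2SO4 fraction of the 144000g supernatant, dialyzed. The medium was 50 mM Tris-HCl pH 8.0, 5 μM MgCl2 (so in the source), 25 mM KCl, 1 mM [γ-32P]ATP, and pyruvate kinase with 2 mM phosphoenolpyruvate. Incubation was 10 or 20 min at 37 °C, stopped by 1 min at 100 °C. Liberated Pi was precipitated with added 0.1 mM K2HPO4.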
For `NC(=O)c1ncn([C@@H]2O[C@H](CO)[C@@H](O)[C@H]2O)n1`, the Activity was “Active”. In the case of `CO[C@@H]1[C@H](O)[C@@H](CO)O[C@H]1n1cnc(C(N)=O)n1`, the Activity is reported as “inactive”. For `Nc1ncnc2c1ncn2[C@@H]1O[C@H](CO)[C@@H](O)[C@H]1O`, the Activity was “Active”. With `OC[C@H]1O[C@@H](n2cncn2)[C@H](O)[C@@H]1O` the Activity was “inactive”. With `O=C(O)c1ncn([C@@H]2O[C@H](CO)[C@@H](O)[C@H]2O)n1` the Activity was “inactive”. With `CO[C@H]1[C@@H](O)[C@H](n2cnc(C(N)=O)n2)O[C@@H]1CO` the Activity was “inactive”.

Species: Rattus norvegicus
Assay: Inhibition of rat spleen IMP dehydrogenase using NAD and IMP at 200 uM up to 1 hr
Type: tissue-based
How it was run: as §1
In the case of `CO[C@@H]1[C@H](O)[C@@H](COP(=O)(O)O)O[C@H]1n1cnc(C(N)=O)n1`, the inhibition is reported as “inactive”. With `CO[C@H]1[C@@H](O)[C@H](n2cnc(C(N)=O)n2)O[C@@H]1COP(=O)(O)O` the inhibition was “inactive”. For `O=P(O)(O)OC[C@H]1O[C@@H](n2cncn2)[C@H](O)[C@@H]1O`, the inhibition was “inactive”.
